Here are results for four molecules from paper PMC8381683 (Pharmacology Research & Perspectives, 2021).

Where two headings read alike, the source gives them in different places. Where only a bound is given, the exact number is not on record here.

For data set [1], the system named is DA turnover in the rat striatum. Description: In vivo DA turnover and serotonin biomarkers in the rat striatum.
Data set [2] concerns C57BL/6J mice. Description: Food intake in the mouse. In kind it is in vivo. The gist of the method: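 C57BL/6J mice (24–26 g) single-housed on a reversed 12 h/12 h cycle, lights off at 9:00 a.m. Test compound given p.o. (vehicle 1% methylcellulose in water, 10 ml/kg) or i.p. 15 min before lights-off. Food consumption recorded at 1:00 p.m., 4 h after lights-off. 8 mice per group.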

The target of data set [3] is human H3 histamine receptor (Homo sapiens, UniProt Q9Y5N1). Description: [35S]-GTPγS functional binding assay on the H3 histamine receptor. It is filed as biochemical.
The conditions of data set [4]: for Brain AUC0-8h / Brain C max / Brain C max (molar): 10 mg/kg, p.o., male Swiss mice; for Brain C max at pharmacologically active doses / Brain C max at pharmacologically active doses (molar): male, Swiss, mouse, in vivo, po.
A short description of data set [5]: in vivo. The conditions noted are these: male, Swiss, mouse, po, 10 mg/kg.
In data set [6] the test system is male Wistar rats. Description: Behavioral drug sensitization in the rat. In kind it is in vivo. In outline:
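Male Wistar rats (240–270 g) habituated 1 h in the test room before each daily session. Dosed p.o. (vehicle 1% methylcellulose, 4 ml/kg) or i.p. (saline) immediately before placement in the same dim (5 lux) 76×76 cm open field. Five sessions between 1 and 5 p.m. on 5 successive days. Locomotion video-tracked for 40 min. n=5–6. ANOVA/Fisher's LSD versus vehicle; paired t test versus day 1.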

Data set [7] deals with tele-methylhistamine in the brain of mice. The conditions noted are these: cited from earlier work.
For data set [8], the target named is human NET (SLC6A2) (Homo sapiens, UniProt P23975). Description: fluorescence-based neurotransmitter transporter uptake assay, NET. It is filed as cell-based.
The subject of data set [9] is C57BL/6J mice. The experiment in a line: Effect of pitolisant on solriamfetol- or modafinil-induced locomotor activity. In kind it is in vivo, mouse. The conditions noted are these: pitolisant 20 mg/kg, p.o.
For data set [10], the target named is human DAT (SLC6A3) (Homo sapiens, UniProt Q01959). Description: cell-based.
The conditions of data set [11]: 10 mg/kg, p.o., male Swiss mice, ref Ligneau et al. 29, cited from earlier work.
Data set [12] deals with C57BL/6J mice. Description: Spontaneous locomotor activity in the mouse. It is filed as in vivo. To be noted: p.o.
The conditions of data set [13]: cited from earlier work.
Data set [14] concerns the target human SERT (SLC6A4) (Homo sapiens, UniProt P31645). The experiment in a line: cell-based. It is filed as cell-based.
Data set [15] deals with extracellular DA in the rat nucleus accumbens. To be noted: cited from earlier work.
Data set [16] shares this test system. Description: In vivo microdialysis in the rat nucleus accumbens. To be noted: p.o. The gist of the method:
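Under chloral hydrate (400 mg/kg i.p.), rats received a stereotaxic guide cannula in nucleus accumbens (AP +1.2 mm from bregma, […], DV −5.8 mm from dura). Recovery ≥5 days, single-housed. In freely moving rats, extracellular DA sampled via a 2-mm microdialysis probe after oral test compound or vehicle (1% methylcellulose in water, 5 ml/kg). n=5–8. ANOVA/Dunnett versus vehicle.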

Data set [17] concerns tele-methylhistamine in the brain of mice. The experiment in a line: Assay of tele-methylhistamine in the brain of mice. It is filed as in vivo, mouse. The conditions noted are these: 30 and 100 mg/kg, p.o., 90 min after treatment. In outline: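 Male OF1 mice (22–25 g) fasted 16 h, then dosed orally with test compound or vehicle (1% methylcellulose in water, 10 ml/kg). Killed 90 min later. Brain homogenised in 10 volumes ice-cold 0.4 N perchloric acid and centrifuged 2000 g, 30 min, 4℃. Supernatant stored at −20℃. Tele-methylhistamine measured by enzyme immunoassay.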

The mark [18] stands for this setting: D-amphetamine i.p., dose and time not given.
Where [19] appears, read: 64 mg/kg, i.p., fifth day of repeated administration.

human SERT (SLC6A4), sequence (P31645 whole entry): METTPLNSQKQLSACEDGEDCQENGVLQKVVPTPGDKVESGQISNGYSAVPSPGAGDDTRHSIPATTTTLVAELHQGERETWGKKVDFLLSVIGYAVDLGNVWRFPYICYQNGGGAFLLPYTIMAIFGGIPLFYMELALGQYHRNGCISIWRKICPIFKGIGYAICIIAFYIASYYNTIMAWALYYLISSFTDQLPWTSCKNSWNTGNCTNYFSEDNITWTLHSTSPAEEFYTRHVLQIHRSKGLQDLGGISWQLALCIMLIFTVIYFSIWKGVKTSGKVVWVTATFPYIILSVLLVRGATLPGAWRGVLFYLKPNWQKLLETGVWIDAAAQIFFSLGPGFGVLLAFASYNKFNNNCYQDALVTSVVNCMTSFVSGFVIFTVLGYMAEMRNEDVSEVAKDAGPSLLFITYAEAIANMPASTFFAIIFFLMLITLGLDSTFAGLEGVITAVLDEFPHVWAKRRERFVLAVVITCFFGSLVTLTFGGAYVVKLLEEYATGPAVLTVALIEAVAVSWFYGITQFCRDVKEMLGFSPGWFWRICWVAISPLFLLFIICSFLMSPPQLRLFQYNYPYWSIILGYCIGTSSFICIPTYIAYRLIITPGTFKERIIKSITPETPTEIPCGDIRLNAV
human NET (SLC6A2), sequence (P23975 1-628 isoform P23975-2): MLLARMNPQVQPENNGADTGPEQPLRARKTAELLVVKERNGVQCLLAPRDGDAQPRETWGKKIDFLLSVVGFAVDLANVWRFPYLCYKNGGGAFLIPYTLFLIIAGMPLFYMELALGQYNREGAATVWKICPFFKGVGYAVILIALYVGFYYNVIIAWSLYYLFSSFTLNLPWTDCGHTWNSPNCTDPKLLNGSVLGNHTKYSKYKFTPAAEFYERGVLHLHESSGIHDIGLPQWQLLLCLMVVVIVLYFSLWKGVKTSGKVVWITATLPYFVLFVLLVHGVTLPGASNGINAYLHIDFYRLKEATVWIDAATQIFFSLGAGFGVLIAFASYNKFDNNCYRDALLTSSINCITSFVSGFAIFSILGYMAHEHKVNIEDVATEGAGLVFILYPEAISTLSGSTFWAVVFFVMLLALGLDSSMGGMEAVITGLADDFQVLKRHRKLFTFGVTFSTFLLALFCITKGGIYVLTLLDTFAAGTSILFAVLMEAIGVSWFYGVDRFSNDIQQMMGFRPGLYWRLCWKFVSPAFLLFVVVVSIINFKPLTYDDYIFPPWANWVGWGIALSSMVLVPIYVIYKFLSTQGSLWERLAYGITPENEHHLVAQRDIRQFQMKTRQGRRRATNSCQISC
human DAT (SLC6A3), sequence (Q01959 whole entry): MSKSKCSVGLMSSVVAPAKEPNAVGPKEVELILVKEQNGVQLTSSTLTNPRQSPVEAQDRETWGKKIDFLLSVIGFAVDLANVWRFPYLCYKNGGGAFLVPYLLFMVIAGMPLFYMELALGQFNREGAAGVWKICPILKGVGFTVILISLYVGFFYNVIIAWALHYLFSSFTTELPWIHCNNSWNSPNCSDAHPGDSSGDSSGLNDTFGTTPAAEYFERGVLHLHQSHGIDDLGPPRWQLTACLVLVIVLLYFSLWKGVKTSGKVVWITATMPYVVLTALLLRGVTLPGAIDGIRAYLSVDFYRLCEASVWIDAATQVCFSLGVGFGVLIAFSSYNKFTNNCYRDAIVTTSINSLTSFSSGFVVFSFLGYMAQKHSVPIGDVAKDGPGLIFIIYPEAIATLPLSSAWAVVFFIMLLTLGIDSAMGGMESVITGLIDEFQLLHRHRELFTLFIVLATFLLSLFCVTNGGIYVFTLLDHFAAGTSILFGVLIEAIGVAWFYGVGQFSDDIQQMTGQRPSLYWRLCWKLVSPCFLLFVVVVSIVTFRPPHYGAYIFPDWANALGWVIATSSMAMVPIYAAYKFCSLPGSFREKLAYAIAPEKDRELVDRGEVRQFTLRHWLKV
human H3 histamine receptor, sequence (Q9Y5N1 whole entry): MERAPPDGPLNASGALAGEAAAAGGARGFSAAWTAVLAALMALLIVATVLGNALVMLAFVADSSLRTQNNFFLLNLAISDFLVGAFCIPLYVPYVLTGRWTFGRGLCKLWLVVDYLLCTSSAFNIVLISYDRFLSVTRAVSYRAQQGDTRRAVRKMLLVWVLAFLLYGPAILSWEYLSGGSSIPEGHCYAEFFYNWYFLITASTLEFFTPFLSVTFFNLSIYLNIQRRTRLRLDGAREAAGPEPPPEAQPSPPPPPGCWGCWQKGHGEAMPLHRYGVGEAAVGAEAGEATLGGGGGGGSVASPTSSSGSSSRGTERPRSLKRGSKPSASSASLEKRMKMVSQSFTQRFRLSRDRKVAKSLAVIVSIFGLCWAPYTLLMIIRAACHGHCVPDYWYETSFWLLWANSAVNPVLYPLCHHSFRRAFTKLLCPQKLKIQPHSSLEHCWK

`C[C@H](N)Cc1ccccc1` [D‐amphetamine]: in data set [1] (setting [18]), the “change of DA in the rat striatum” value is “+25%” and the “change of DOPAC in the rat striatum” value is −15%. The “decrease in food consumption compared with controls (4 h)” value in [2] (3 mg/kg, i.p.) came out at 56%.
Turning to `NC(=O)C[S+]([O-])C(c1ccccc1)c1ccccc1` (stereo not drawn) [Modafinil], the Kb in [3] is more than 10 µM. Moreover, in data set [4], the “Brain AUC0-8h” value amounted to 2298 ng·h/g, the “Brain C max” value was 965 ± 156 ng/g, the “Brain C max (molar)” value is 3.5 µM and the “Brain C max at pharmacologically active doses” value is listed as 6000-12 000. Also, the “Brain C max at pharmacologically active doses (molar)” value in [4] was 22–45 µM. Further, in [5], the AUC(0-t) (usually the area under the concentration-time curve up to a stated or last time point) was found to be 2160 ng·h/mL and the Kp was 1.1. Besides, the “increase of rat locomotor activity versus controls” value in data set [6] (64 mg/kg, i.p., acute administration (day 1)) is given as “+145%”. For the same molecule, in data set [6] (setting [19]), the “increase of rat locomotor activity versus control rats” value is 419% and the “increase of rat locomotor activity versus same treated rats at day 1” value amounted to 53%. In addition, the “reduction in food intake (4 h)” value in [2] (64 mg/kg, p.o.) is listed as 40%. The “reduction in food intake (4 h)” value in [2] (96 mg/kg, p.o.) was 76%. Also, the “reduction in food intake (4 h)” value in data set [2] (128 mg/kg, p.o.) is 96%. Moreover, the “potency in enhancing brain tele-methylhistamine level compared with pitolisant” value in data set [7] (mice) is on record as “less potent”. For the same molecule, in data set [8], the Ki (as a rule, a measure of affinity in units of concentration, obtained from inhibition or displacement) is more than 10 µM. Also, the “hNET Ki” value in [8] (CHO cells expressing human NET, Ki from IC50 by Cheng-Prusoff) is “inactive”.
Regarding `Cl.Clc1ccc(CCCOCCCN2CCCCC2)cc1` [Pitolisant, 1‐{3‐[3‐(4‐Chlorophenyl)propoxy]propyl}piperidine, hydrochloride], in data set [9] (modafinil 64 mg/kg), the “reduction of modafinil-induced hyperlocomotion” value worked out at 58%. Besides, the “effect on modafinil-induced hyperlocomotion” value in [9] (modafinil 128 mg/kg) was “not further reduced”. Further, the “effect on solriamfetol-induced hyperlocomotion” value in [9] (solriamfetol 30 mg/kg) is “fully normalized”. The “reduction of solriamfetol-induced hyperlocomotion” value in data set [9] (solriamfetol 100 mg/kg) was found to be 68%. The same molecule yielded a Ki in data set [10] of 4.1 µM. Further, the “Brain/plasma AUC ratio” value in [11] (AUC0-8h) is given as 23.5. In data set [11], the “Brain AUC0-8h” value was 34 686 ng/g × h, the “Brain C max (molar)” value is recorded as 35 µM, the “Brain T max” value was 30 min and the “Plasma AUC0-8h” value was 1475 ng·h/mL. In data set [11], the “Plasma C max” value was 441 ± 69 ng/mL and the “Plasma T max” value was 30 min. The “effect on cumulative locomotor activity over 5.5 h post-dosing” value in data set [12] (10 and 20 mg/kg) is recorded as “no significant effect”. Also, in [4], the “Brain C max at pharmacologically active doses” value is 10 000-20 000 and the “Brain C max at pharmacologically active doses (molar)” value is on record as 35–70 µM. Besides, the “plasma exposure (C max) in human at therapeutic dose” value in [13] (at 40 mg) is recorded as ~ 36 ng/ml. The molecule further gave a Ki in data set [14] of 5.79 µM. The “effect on levels of extracellular DA in the rat nucleus accumbens” value in [15] is reported as “no effect”. The “locomotor effect in rats” value in [6] (10 mg/kg, i.p., acute or after 5-day-repeated administrations) was “no hyperlocomotion effects”. Moreover, the “effect on food intake during the initial 4 h of the night phase” value in data set [2] (10 and 20 mg/kg, p.o.) is listed as “did not modify”. For the same molecule, the “ED50, enhancement of brain tele-methylhistamine level” value in data set [7] (p.o., in mice) was 1.6 mg/kg. In data set [8], this molecule registered a Ki of 2.5 µM.
Take `NC(=O)OC[C@H](N)Cc1ccccc1` [Solriamfetol]: the Ki in data set [10] came to 2.4 µM. In addition, in data set [3], the Kb is more than 10 µM. Besides, in data set [12] (30 mg/kg), the “effect on cumulative locomotor activity over 5.5 h post-dosing” value is listed as “no effect”. For the same molecule, in [4], the “Brain AUC0-8h” value was 10 990 ng/g × h, the “Brain C max” value was determined as 3935 ± 452 ng/g, the “Brain C max (molar)” value was determined as 20 µM and the “Brain C max at pharmacologically active doses” value is 12 000-40 000. In addition, the “Brain C max at pharmacologically active doses (molar)” value in data set [4] is recorded as 60–200 µM. Besides, in data set [5], the AUC(0-t) stood at 1150 ng·h/mL and the Kp is 9.6. For the same molecule, in [1] (30 mg/kg, p.o., 60 min), the “change of DOPAC in the rat striatum” value is listed as −11% and the “effect on DOPAC/DA ratio relative to that of D-amphetamine (2 mg/kg, i.p.)” value is “about 50%”. Besides, in data set [1] (30 mg/kg, p.o., 60 min, not significant), the “change of DA in the rat striatum” value is “+4%”. In addition, in data set [1] (30 mg/kg, p.o., 60 min after the dose), the “decrease in the DOPAC/DA ratio in the rat striatum” value came out at 14%. For the same molecule, the “effect on 5-HIAA/5-HT ratio in the rat striatum” value in data set [1] (3 and 30 mg/kg, p.o., 60 min after dosage) is given as “No effect”. Besides, in data set [13] (at 150 mg), the “plasma exposure (C max) in human at therapeutic dose” value is ~ 820 ng/ml. In data set [14], this molecule registered a Ki of more than 10 µM. Also, the “hSERT Ki” value in data set [14] (HEK293 cells expressing human SERT, Ki from IC50 by Cheng-Prusoff) is “inactive”. The “locomotor effect in rats” value in data set [6] (60 mg/kg, p.o., over the 5-day repeated administration period) is “no significant locomotion effect”. For the same molecule, in data set [6] (100 mg/kg, p.o., acute), the “locomotor effect in rats” value is “no acute effects”. In [6] (100 mg/kg, p.o., day 5), the “increase of rat locomotor activity versus controls” value worked out at 185% and the “increase of rat locomotor activity versus same treated rats at day 1” value is on record as 106%. In data set [2] (30 mg/kg, p.o.), the “inhibition of food intake (4 h)” value was 25%. The “inhibition of food intake (4 h)” value in [2] (100 mg/kg, p.o.) was found to be 40%. The “effect on extracellular levels of DA in the nucleus accumbens” value in data set [16] (30 mg/kg) was “no effects”. For the same molecule, the “increase of extracellular levels of DA in the nucleus accumbens” value in data set [16] (100 mg/kg, 30 min after administration) is listed as “+138 % of basal levels”. Also, the “AUC of extracellular DA (% basal dopamine level), enhancement” value in data set [16] (100 mg/kg, 90 min (1.5 h) post-administration period) is on record as 123%. Moreover, in [8], affinity was put at a Ki of 4.8 µM. Also, in data set [17], the “effect on tele-methylhistamine levels in the brain of mice” value was “no significant effect”. In addition, the “effect on tele-methylhistamine levels in the brain of mice” value in data set [17] (listed as solriamfetol) was “no effect”.
